Where two headings read alike, the source gives them in different places. Square brackets hold non-standard residues; d marks the D form. Peptide text beside a SMILES is read from it. pY = N[C@@H](Cc1ccc(OP(=O)(O)O)cc1)C(=O)O
Key:
[1] = biological target: FPRck-inhibited thrombin (anion-binding exosite II) (Homo sapiens, UniProt P00734); assay: Surface plasmon resonance; conditions: SPR; for measurable binding to thrombin (in words): HBS-EP+, 25°C (Figure 3)
How it was run: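 Biotinylated peptides captured on streptavidin chips at 150 RU after three 60 s 1 M NaCl/50 mM NaOH conditioning pulses, with blank reference cells. HBS-EP+ (10 mM HEPES pH 7.4, 150 mM NaCl, 0.05% P20, 3 mM EDTA), 25°C. Serial thrombin injections for 20 s at 50 μl/min, 30 s dissociation, no regeneration. Buffer-only and reference signals subtracted. Equilibrium 1:1 Langmuir Kd from three replicates with fresh dilutions.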

[2] = biological target: wild-type γ′ peptide (fibrinogen γ′ chain 410-427, both tyrosines phosphorylated); assay: SPR
[3] = biological target: wild-type γ′ peptide (fibrinogen γ′ chain 410-427, both tyrosines phosphorylated); assay: SPR; remark: listed apart in the source
[4] = biological target: wild-type γ′ peptide (fibrinogen γ′ chain 410-427, both tyrosines phosphorylated); assay: SPR; remark: listed apart in the source
[5] = biological target: wild-type γ′ peptide (fibrinogen γ′ chain 410-427, both tyrosines phosphorylated); assay: SPR; remark: listed apart in the source
[6] = biological target: γ′ analog peptide #12 (amino terminal three charges substituted); assay: SPR
[7] = biological target: γ′ analog peptide #4 (pTyr418Tyr); assay: SPR
[8] = biological target: γ′ analog peptide #6 (pTyr422Tyr); assay: SPR
γ′ analog peptide #2 = assay: SPR
[9] = biological target: γ′ analog peptide #13 (carboxyl terminal three charges substituted); assay: SPR
γ′ analog peptide #8 = assay: SPR
γ′ analog peptide #1 = assay: SPR
[10] = biological target: γ′ analog peptide #9 (Asp426Asn); assay: SPR
γ′ analog peptide #3 = assay: SPR
γ′ analog peptide #7 = assay: SPR
[11] = biological target: γ′ analog peptide #5 (Asp419Asn); assay: SPR
[12] = biological target: wild-type γ′ peptide (fibrinogen γ′ chain 410-427, both tyrosines phosphorylated); assay: SPR; remark: listed apart in the source

CC(C)C[C@H](NC(=O)[C@H](CC(=O)O)NC(=O)[C@H](CC(=O)O)NC(=O)[C@H](CCC(=O)O)NC(=O)[C@@H]1CCCN1C(=O)[C@H](Cc1ccc(OP(=O)(O)O)cc1)NC(=O)[C@H](CC(C)C)NC(=O)[C@H](CO)NC(=O)[C@H](CC(=O)O)NC(=O)[C@H](Cc1ccc(OP(=O)(O)O)cc1)NC(=O)[C@H](CCC(=O)O)NC(=O)[C@@H](NC(=O)[C@H](CCC(=O)O)NC(=O)[C@H](C)NC(=O)[C@@H]1CCCN1C(=O)[C@H](Cc1c[nH]cn1)NC(=O)[C@H](CCC(=O)O)NC(=O)[C@@H]1CCCN1)[C@@H](C)O)C(=O)O [Wild-type] (H-PEHPAETE[pY]DSL[pY]PEDDL-OH) showed a Kd ([1]; Kd (mean ± standard error of the mean), [NaCl] 150 mM, 25°C) of 0.488 ± 0.042 µM.

In the case of FPRck-inhibited thrombin (enzyme), the Kd [2] is reported as 6.05 µM, the Kd [3] is reported as 120 µM and the Kd [4] is reported as 0.488 µM. It also gave a Kd [5] of 0.44 µM, a Kd [6] of 1.97 µM and a Kd [7] of 0.583 µM. For the same molecule, the Kd [8] was 0.702 µM, the Kd (γ′ analog peptide #2) was 0.485 µM and the Kd [9] was 3.19 µM. The Kd (γ′ analog peptide #8) was 0.608 µM, the Kd (γ′ analog peptide #1) was 0.441 µM and the Kd [10] was 0.465 µM. The Kd (γ′ analog peptide #3) was 0.541 µM, the Kd (γ′ analog peptide #7) was 0.582 µM and the Kd [11] was 0.705 µM. The Kd [12] was 18.6 µM.

For PEHPAETE YNSL YPEDDL [#10], the “measurable binding to thrombin (in words)” value [1] was “complete absence of measurable binding”.

With PQHPAQTQpYDSLpYPQNNL [#11] the “measurable binding to thrombin (in words)” value [1] was “no measurable interaction with thrombin”.
